Screening data from PubChem.
An excerpt weighted towards active compounds, which were near 3.5% of everything screened.
RGS4 act – potentiators or activators of RGS4 | AID 463111 | actives 0.92% (n = 310,000) | B-score at 10 µM | HEK293 M3R/inducible RGS4, carbachol calcium flux Fluo4; active compounds read low;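 active = B-score of the integrated calcium signal more than 4 SD below the library mean, with starting fluorescence not abnormally high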;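 also: negative B-score means reduced calcium response which marks RGS4 activation or potentiation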
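System: HEK293 FlpIn-TREx cells, stable M3R, doxycycline-inducible RGS4. Timing: overnight RGS4 induction, 30 min dye load 37 °C, 20 min compound RT. Also added: carbachol, ECmax concentration. Measured by: Fluo4 fluorescence kinetic imaging of calcium. Evaluation: integrated calcium ratio converted to B score.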
MrgX1 antagonist – human MrgX1 receptor antagonism, primary screen; MRGX1-HEK293 calcium flux, Fluo-4, BAM8-22 antagonism; active compounds read low; actives 1.3% (n = 310,000); B-score at 10 µM; Q96LB2;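 active = calcium-response B-score plate-corrected more than 3 library SD below zero, starting fluorescence within 5 deviations, no agonist response on first addition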;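 also: peak minus trough fluorescence over baseline after final BAM8-22 challenge near maximal dose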
Target sequence (Q96LB2 whole entry, looked up): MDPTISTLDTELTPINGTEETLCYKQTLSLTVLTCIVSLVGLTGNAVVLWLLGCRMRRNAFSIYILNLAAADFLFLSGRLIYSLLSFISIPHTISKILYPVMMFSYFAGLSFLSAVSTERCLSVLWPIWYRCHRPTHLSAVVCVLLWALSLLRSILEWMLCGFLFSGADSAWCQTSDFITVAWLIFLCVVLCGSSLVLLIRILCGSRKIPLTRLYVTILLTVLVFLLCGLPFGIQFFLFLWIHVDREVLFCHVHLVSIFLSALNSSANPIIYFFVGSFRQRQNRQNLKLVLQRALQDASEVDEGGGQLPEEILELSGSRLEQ
MrgX1 agonist – activates human MrgX1 receptor signaling. AID 588627. B-score at 10 µM. actives 0.44% (n = 310,000). MrgX1-HEK293 cells, Fluo-4 calcium fluorescence, agonist mode; active compounds read high;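 active = calcium response B-score plate-corrected fluorescence ratio at least 3 library SD, with starting fluorescence B-score inside 5 SD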
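System: HEK293 cells stably expressing human MrgX1 receptor; Dosing: test compound in the initial addition of three; Schedule: overnight plating, then 30 min 37 °C plus 30 min room-temperature dye loading; Detection: kinetic calcium dye fluorescence, Fluo-4 NW; Controls: per-plate positive and negative controls for Z′ factor.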
RGS4 block – human RGS4 inhibition | P49798 | HEK293 M3R/RGS4 inducible, Fluo-4 calcium flux; active compounds read high; triggered by carbachol at its EC20 | B-score at 10 µM | actives 0.45% (n = 310,000) | AID 463165;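 active = B-score, a plate-corrected calcium signal, over three deviations above library mean, with baseline fluorescence within five deviations of library mean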;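 also: RGS4 expression induced by doxycycline in cells with stable M3 receptor; B-score is computed from the integrated fluorescence ratio over baseline after carbachol; higher B-score means a larger calcium signal and so more RGS4 inhibition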
Target sequence (P49798 whole entry, looked up): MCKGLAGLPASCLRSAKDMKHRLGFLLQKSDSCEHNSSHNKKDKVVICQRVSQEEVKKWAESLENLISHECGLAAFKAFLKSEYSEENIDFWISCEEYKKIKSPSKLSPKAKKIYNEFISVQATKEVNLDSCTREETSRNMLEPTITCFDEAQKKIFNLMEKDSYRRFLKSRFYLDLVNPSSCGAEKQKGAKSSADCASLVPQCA
MrgX1 PAM – human MrgX1 positive allosteric modulation, primary screen. MrgX1-HEK293, Fluo-4 calcium flux, FDSS; active compounds read high. B-score at 10 µM. actives 0.63% (n = 310,000);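 active = plate-corrected calcium response at least 3 library SD above typical, normal starting fluorescence, not activating the receptor alone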;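 also: compound read alongside a low EC10 to EC30 dose of BAM8-22 agonist; peak minus trough fluorescence over baseline measured at the second addition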
RGS4 inh valid – validation of RGS4 inhibitors; calcium response, % at 10 µM; actives 65% (n = 1,700); shares compounds with RGS4 block; HEK293 M3R/RGS4, carbachol calcium Fluo-4 fluorescence; carbachol added at its EC20; 0 = buffer wells, 100 = carbachol control;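 active = duplicate-averaged calcium response above the buffer-only control mean plus 5 SD of those controls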;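 also: integrated fluorescence ratio F max minus min over baseline F0; higher response in RGS4-induced cells means RGS4 inhibition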
RGS4 uninduced – checks RGS4 inhibitor effects in non-induced HEK293 M3R cells | actives 20% (n = 1,900) | carbachol calcium Fluo-4; submaximal (EC20) carbachol stimulus; buffer wells 0%, carbachol control wells 100% | shares compounds with RGS4 block | activity (percent), % at 10 µM | AID 493000; call rule not given here;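 also: RGS4 induction absent so cells express M3R without RGS4; higher means more calcium signal and flags a non-specific hit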
RGS4 inh ctr2 – second RGS4 inhibitor counter-screen in uninduced cells lacking carbachol; calcium response (agonist-mode artifact), % at 10 µM; HEK293 M3R/RGS4 non-induced, Fluo-4 calcium, no carbachol; normalised: buffer wells 0%, carbachol wells 100%; actives 22% (n = 1,900); shares compounds with RGS4 block;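 active = duplicate-averaged calcium rise in uninduced cells above buffer wells' mean plus 5 SD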
An asterisk follows results filed as active; i = inactive; · = no result given.

SMILES | RGS4 act | MrgX1 antagonist | MrgX1 agonist | RGS4 block | MrgX1 PAM | RGS4 inh valid | RGS4 uninduced | RGS4 inh ctr2
COC(=O)c1c(C)cc(O)c(C=O)c1O | i | i | i | 5.25* | i | 26.5%* | i | i
O=C(NCc1ccccc1Cl)C1CCC(CNc2c(N3CCOCC3)c(=O)c2=O)CC1 (stereo not given) | i | i | i | i | i | · | · | ·
COc1cccc(NC(=O)N2CCC(NC(=O)C(Cc3ccccc3F)NC(C)=O)CC2)c1 (stereo not given) | i | i | i | i | i | · | · | ·
Cc1ccc2nc(-c3ccc(N)cc3)sc2c1 | i | i | i | 5.61* | i | 16.0%* | i | i
O=C(Nc1ccc(S(=O)(=O)Nc2ncccn2)cc1)c1ccc(N2CCCC2=O)cc1 | i | i | i | i | i | · | · | ·
O=C(CNC(=O)c1ccc([N+](=O)[O-])cc1)c1ccccc1 | i | i | i | i | i | · | · | ·
CCNC(=S)N/N=C/c1ccc(OCC(=O)Nc2ccc(OC)cc2)c(OC)c1 | i | i | i | i | i | · | · | ·
Cc1ccc(-c2cc(-c3ccccc3)c(C#N)c(N)n2)o1 | i | i | i | 7.68* | i | 5.5%* | i | i
Cc1cc(C(=O)NNS(=O)(=O)c2ccc(F)cc2)nn1C(C)(C)C | i | i | i | i | i | · | · | ·
CCCn1c(/N=C/c2ccccc2O)nc2ccccc21 | i | i | i | i | i | · | · | ·
C=CC[N+]1(CC#CCOC(c2ccccc2)c2ccccc2)CCOCC1 | i | i | i | i | i | · | · | ·
COC(=O)CNC(=O)c1cc(-c2ccncc2)nc2ccc(C)cc12 | i | i | i | i | i | · | · | ·
CCC1(C)Cc2ccccc2-c2nc(NCCCO)[nH]c(=O)c21 (stereo not given) | i | i | i | i | i | · | 39.0%* | i
COC(=O)c1cc(=O)n(CCc2ccc(OC)c(OC)c2)c(=Nc2ccc(F)c(Cl)c2)s1 | i | i | i | 5.4* | i | 13.0%* | i | 10.5%*
C=CCOc1ccc(C(=O)/C=C2/C(=O)Nc3ccccc32)cc1 | i | i | i | 4.72* | i | 14.0%* | 37.0%* | i
COc1ccc(NC(=O)CN2CCN(S(=O)(=O)N3CCCCCC3)CC2)cc1 | i | i | i | i | i | · | · | ·
COc1ccc2[nH]c(=O)c(C(c3nnnn3CC3CCCO3)N3CCCCC3)cc2c1 (stereo not given) | i | i | i | i | i | · | · | ·
O=C(NCc1ccc(F)cc1)C(=O)NCC1CCCN1S(=O)(=O)c1ccccc1 (stereo not given) | i | i | i | i | i | · | · | ·
COc1cc(/C=C2/C(=O)NN(c3ccc(Cl)cc3)C2=O)ccc1OC(=O)c1ccco1 | i | i | i | i | i | · | i | 8.5%*
COc1ccc(Cl)cc1C(=O)OCC(=O)N(C)CC(=O)Nc1ccc(F)cc1 | i | i | i | i | i | · | · | ·
CCCCn1c(/N=C/c2c[nH]c3ccccc23)nc2ccccc21 | i | i | i | i | i | · | i | i
CCOc1ccccc1N1CCN(C(=O)c2c(-c3c(F)cccc3Cl)noc2C)CC1 | i | i | i | i | i | · | · | ·
Cc1c(Cc2ccccc2)c(=O)oc2cc(O)cc(O)c12 | i | i | i | 5.5* | i | 10.0%* | i | i
CCC1(CC)Cc2ccccc2-c2nc(NCCCO)[nH]c(=O)c21 | i | i | i | 37.4* | i | 71.0%* | 53.0%* | 7.5%*
Cc1ccccc1SC1CCN(Cc2nc(C3CC3)no2)CC1 | i | i | i | i | i | · | · | ·
SMILES | RGS4 act | MrgX1 antagonist | MrgX1 agonist | RGS4 block | MrgX1 PAM | RGS4 inh valid | RGS4 uninduced | RGS4 inh ctr2
C=CCC(CC(O)COCCC)C(=O)NNC(=S)Nc1ccccc1 (stereo not given) | i | i | i | i | i | · | · | ·
Nc1nc(Cl)nc2c1ncn2[C@@H]1O[C@H](CO)[C@@H](O)[C@H]1O | i | i | i | 9.78* | i | 47.0%* | 78.5%* | i
O=C(CSCC(=O)N1CCCCC1)Nc1nc(-c2ccc(Cl)s2)cs1 | i | i | i | 9.34* | i | i | i | i
COc1ccc(CCN=C(N)NS(=O)(=O)c2ccc(C)c(C)c2)cc1OC | i | i | i | i | i | · | · | ·
O=S(=O)(Nc1ccc(O)c2ccccc12)c1ccc(F)cc1 | i | i | i | i | i | · | · | ·
CN1CCN(C(=O)c2cccn(Cc3c(Cl)cccc3Cl)c2=O)CC1 | i | i | i | i | i | · | · | ·
CNC[C@H](O)c1ccc(O)c(O)c1 | i | i | 38.7* | 4.91* | i | 31.5%* | 57.0%* | i
Cc1cccc(CNC(=O)C2CCC(=O)N(C3CC3)C2)c1 (stereo not given) | i | i | i | i | i | · | · | ·
CCCCC1=CC2=C(c3ccco3)C(=O)C(C)(OC(=O)c3ccc(OC)cc3)C(=O)C2=CN1CCOC (stereo not given) | i | i | i | 4.91* | i | 22.0%* | 33.5%* | i
COc1cc(/C=C2/C(=O)NN(c3cccc(F)c3)C2=O)ccc1OC(=O)c1ccco1 | i | i | i | i | i | · | i | i
CCCNC(=O)c1nnsc1S(=O)c1ccc(Cl)cc1 (stereo not given) | i | · | · | 7.2* | · | 12.0%* | i | 22.5%*
CCC(C)Nc1nc2c(C)cccn2c(=O)c1C=Nc1ccc(OC)cc1 (stereo not given) | i | i | i | i | i | · | · | ·
COc1ccc2[nH]c(=O)c(C(c3nnnn3C(C)(C)C)N(Cc3ccco3)CC3CCCO3)cc2c1 (stereo not given) | i | i | i | i | i | · | i | 7.0%*
